Measurements reported in ChEMBL document CHEMBL1221199, “Structure-guided development of affinity probes for tyrosine kinases using chemical genetics” (Nat Chem Biol, 2007).
The source made the active and inactive calls. The rule behind the calls is not given here.

Legend:
[1] = target: Tyrosine-protein kinase Fyn (Homo sapiens, UniProt P06241, S349C); assay: Inhibition of Fyn S349C mutant in expressed in Escherichia coli C43 by radioactive phosphotransfer assay
[2] = target: Tyrosine-protein kinase Fyn (Homo sapiens, UniProt P06241); assay: Inhibition of Fyn expressed in Escherichia coli C43 by radioactive phosphotransfer assay
[3] = target: Proto-oncogene tyrosine-protein kinase Src (Gallus gallus) (UniProt P00523); assay: Inhibition of c-src in by radioactive phosphotransfer assay
[4] = Inhibition of c-src T338G/S345C double mutant by radioactive phosphotransfer assay
Method in brief: (§1)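 Kinase-domain c-Src variants (T338G, S345C, T338G/S345C) were made by site-directed mutagenesis and expressed in E. coli BL21(DE3) co-transformed with YopH, GroEL and trigger factor. Protein was quantified by A280 and stored at −80 °C. Radioactive phosphotransfer assays were run in triplicate across a range of inhibitor concentrations.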

[5] = target: Tyrosine-protein kinase Fyn (Homo sapiens, UniProt P06241, S349C/T342G); assay: Inhibition of Fyn T342G/S349C double mutant expressed in Escherichia coli C43 by radioactive phosphotransfer assay
[6] = Inhibition of c-src T338G mutant by radioactive phosphotransfer assay; method in brief: as §1
[7] = target: Tyrosine-protein kinase Fyn (Homo sapiens, UniProt P06241, T342G); assay: Inhibition of Fyn T342G mutant expressed in Escherichia coli C43 by radioactive phosphotransfer assay
[8] = target: T1, Epidermal growth factor receptor (Homo sapiens, UniProt P00533); assay: Inhibition of human recombinant EGFR expressed in baculovirus-infected Sf9 cells by radioactive phosphotransfer assay; format: cell-based
[9] = target: T1, Epidermal growth factor receptor; assay: Inhibition of EGFR3 transfected in EGF-stimulated mouse NIH/3T3 cells assessed as reduction of receptor-mediated Erk1 phosphorylation at 0.037 to 1 uM by radioactive phosphotransfer assay; format: cell-based; conditions: NIH3T3, in the assay text read “immunoblotting” for “radioactive phosphotransfer assay”
Method in brief: (§2)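 Transduced 3T3:EGFR-as3 cells were serum-starved overnight in 0.5% FBS, then given three-fold inhibitor dilutions from 1 µM to 37 nM (1% DMSO) for 1.5 h. […] Protein-normalised lysates were separated by SDS-PAGE, fluorescence-scanned, then immunoblotted for downstream phosphorylation. Run in duplicate.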

[10] = target: T1, Epidermal growth factor receptor; assay: Inhibition of EGFR3 transfected in EGF-stimulated mouse NIH/3T3 cells assessed as reduction of receptor-mediated Akt phosphorylation at 0.037 to 1 uM by radioactive phosphotransfer assay; format: cell-based; conditions: NIH3T3, in the assay text read “immunoblotting” for “radioactive phosphotransfer assay”; method in brief: as §2
[11] = target: T1, Epidermal growth factor receptor; assay: Inhibition of EGFR3 transfected in EGF-stimulated mouse NIH/3T3 cells assessed as reduction of receptor-mediated Erk2 phosphorylation at 0.037 to 1 uM by radioactive phosphotransfer assay; format: cell-based; conditions: NIH3T3, in the assay text read “immunoblotting” for “radioactive phosphotransfer assay”; method in brief: as §2
[12] = target: T1, Epidermal growth factor receptor; assay: Inhibition of […] EGFR3 phosphorylation transfected in mouse NIH/3T3 cells at 0.1 to 2 uM by radioactive phosphotransfer assay; format: cell-based; conditions: NIH3T3, in the assay text read “immunoblotting” for “radioactive phosphotransfer assay”
Method in brief: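 Mouse NIH-3T3 fibroblasts lacking detectable endogenous EGFR, retrovirally transduced with analog-sensitive EGFR-as3 and hygromycin-selected, then grown in DMEM/10% FBS. Inhibitor at 0.1, 1.0 or 2.0 µM (1.2% DMSO), with or without EGF 100 ng/ml for 30 min before harvest. Equal lysate protein run on SDS-PAGE; anti-phosphotyrosine (4G10) immunoblot detected by ECL, with EGFR blot alongside.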

[13] = target: T1, Epidermal growth factor receptor; conditions: NIH3T3; at 0.1 to 2 µM

Chain of Tyrosine-protein kinase Fyn (Homo sapiens, UniProt P06241, S349C) (P06241 2-537 S349C limits assumed): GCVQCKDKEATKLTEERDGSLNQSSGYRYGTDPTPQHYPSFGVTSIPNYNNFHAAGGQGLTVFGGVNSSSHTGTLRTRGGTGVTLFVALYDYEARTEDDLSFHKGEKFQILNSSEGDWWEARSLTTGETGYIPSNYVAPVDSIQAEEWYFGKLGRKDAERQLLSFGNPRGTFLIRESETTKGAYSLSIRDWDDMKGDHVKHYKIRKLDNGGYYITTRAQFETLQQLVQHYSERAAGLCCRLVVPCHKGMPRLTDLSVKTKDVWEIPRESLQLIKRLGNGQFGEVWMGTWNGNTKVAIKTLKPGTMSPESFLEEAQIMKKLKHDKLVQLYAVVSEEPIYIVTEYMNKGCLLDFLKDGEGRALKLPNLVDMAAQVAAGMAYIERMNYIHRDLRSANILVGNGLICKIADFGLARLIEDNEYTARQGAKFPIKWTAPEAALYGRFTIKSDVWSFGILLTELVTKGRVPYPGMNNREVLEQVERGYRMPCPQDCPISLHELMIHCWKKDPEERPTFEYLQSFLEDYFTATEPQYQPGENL
Chain of Tyrosine-protein kinase Fyn (Homo sapiens, UniProt P06241) (P06241 whole entry): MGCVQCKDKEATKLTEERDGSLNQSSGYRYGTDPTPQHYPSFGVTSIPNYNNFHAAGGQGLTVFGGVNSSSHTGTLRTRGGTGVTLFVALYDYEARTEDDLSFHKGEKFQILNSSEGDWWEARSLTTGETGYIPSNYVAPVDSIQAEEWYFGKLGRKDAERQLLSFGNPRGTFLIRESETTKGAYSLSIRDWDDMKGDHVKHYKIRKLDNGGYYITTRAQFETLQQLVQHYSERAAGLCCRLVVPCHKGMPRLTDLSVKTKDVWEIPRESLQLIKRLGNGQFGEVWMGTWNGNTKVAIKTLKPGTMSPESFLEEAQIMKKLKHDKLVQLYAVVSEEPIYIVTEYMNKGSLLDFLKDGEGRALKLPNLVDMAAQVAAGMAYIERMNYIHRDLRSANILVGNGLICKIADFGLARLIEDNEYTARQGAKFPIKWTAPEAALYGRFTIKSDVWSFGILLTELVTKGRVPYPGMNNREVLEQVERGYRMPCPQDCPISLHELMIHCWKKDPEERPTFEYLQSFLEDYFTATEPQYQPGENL
T1 sequence (P00533 whole entry): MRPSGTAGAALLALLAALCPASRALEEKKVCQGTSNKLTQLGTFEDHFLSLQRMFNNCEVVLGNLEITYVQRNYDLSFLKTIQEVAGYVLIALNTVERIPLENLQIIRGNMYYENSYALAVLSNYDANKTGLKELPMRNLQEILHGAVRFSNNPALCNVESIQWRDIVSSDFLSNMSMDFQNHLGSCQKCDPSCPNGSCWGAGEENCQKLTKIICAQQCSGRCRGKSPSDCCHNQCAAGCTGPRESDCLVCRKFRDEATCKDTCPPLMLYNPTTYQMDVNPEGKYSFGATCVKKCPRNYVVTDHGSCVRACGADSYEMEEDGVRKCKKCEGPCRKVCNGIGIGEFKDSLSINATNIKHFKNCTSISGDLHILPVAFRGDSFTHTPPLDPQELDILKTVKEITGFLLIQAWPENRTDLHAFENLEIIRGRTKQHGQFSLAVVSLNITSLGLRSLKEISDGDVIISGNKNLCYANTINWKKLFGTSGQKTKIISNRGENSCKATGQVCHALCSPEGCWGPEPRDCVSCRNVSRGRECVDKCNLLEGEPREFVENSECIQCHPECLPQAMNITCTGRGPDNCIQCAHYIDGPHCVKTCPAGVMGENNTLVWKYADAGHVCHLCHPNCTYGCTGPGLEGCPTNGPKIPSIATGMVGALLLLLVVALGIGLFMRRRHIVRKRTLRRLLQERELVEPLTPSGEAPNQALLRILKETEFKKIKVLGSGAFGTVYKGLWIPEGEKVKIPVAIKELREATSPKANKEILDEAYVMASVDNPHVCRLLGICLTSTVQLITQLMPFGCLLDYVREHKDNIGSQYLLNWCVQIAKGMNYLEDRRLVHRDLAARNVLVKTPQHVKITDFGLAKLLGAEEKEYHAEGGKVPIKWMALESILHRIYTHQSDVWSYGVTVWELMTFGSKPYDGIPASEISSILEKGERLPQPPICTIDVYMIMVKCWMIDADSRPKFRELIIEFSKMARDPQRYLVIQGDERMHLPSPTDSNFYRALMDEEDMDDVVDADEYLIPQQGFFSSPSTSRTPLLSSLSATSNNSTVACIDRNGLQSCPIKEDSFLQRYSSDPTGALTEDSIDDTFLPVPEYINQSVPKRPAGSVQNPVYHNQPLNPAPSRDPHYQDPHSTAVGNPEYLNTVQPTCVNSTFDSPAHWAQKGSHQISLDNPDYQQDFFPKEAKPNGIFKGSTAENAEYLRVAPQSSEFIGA
Chain of Tyrosine-protein kinase Fyn (Homo sapiens, UniProt P06241, T342G) (P06241 2-537 T342G limits assumed): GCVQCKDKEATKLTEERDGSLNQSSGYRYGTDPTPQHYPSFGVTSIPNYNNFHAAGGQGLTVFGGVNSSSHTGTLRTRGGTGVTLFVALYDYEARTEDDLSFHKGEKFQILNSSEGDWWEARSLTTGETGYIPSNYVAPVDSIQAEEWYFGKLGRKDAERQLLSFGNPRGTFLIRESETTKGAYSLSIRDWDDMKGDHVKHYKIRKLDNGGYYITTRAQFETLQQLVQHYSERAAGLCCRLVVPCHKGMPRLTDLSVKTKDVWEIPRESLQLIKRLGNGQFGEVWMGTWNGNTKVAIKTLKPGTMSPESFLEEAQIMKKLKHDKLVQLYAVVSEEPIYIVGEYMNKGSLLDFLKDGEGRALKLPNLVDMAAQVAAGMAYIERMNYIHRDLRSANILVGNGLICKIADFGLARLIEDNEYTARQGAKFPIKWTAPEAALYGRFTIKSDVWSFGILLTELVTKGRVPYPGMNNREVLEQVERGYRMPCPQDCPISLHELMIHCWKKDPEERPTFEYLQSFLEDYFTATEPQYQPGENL
Chain of Tyrosine-protein kinase Fyn (Homo sapiens, UniProt P06241, S349C/T342G) (P06241 2-537 T342G/S349C limits assumed): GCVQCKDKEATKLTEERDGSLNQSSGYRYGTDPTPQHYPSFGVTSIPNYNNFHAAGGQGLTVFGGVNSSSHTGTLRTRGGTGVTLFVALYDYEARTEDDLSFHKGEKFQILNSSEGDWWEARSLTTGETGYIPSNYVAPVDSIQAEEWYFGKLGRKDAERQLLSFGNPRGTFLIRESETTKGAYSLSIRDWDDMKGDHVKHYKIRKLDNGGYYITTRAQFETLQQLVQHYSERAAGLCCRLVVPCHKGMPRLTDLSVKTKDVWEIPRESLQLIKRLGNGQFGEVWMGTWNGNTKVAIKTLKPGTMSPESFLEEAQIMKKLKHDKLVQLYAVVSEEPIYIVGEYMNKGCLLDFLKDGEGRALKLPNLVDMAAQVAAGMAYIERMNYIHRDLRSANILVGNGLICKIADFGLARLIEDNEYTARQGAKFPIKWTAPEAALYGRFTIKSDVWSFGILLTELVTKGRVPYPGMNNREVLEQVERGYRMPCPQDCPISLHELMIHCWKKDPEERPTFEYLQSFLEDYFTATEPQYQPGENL

Row | SMILES | IC50 [1] | IC50 [2] | IC50 [3] | IC50 [4] | IC50 [5] | IC50 [6] | IC50 [7] | IC50 [8] | inhibition [9] | inhibition [10] | inhibition [11] | inhibition [12] | inhibition [13]
1 | C=CC(=O)Nc1ccc2ncnc(Nc3ccc(C(C)(C)C)cc3)c2c1 | 8400 nM | > 300000 nM | > 27000 nM | 5 nM | 24 nM | 187 nM | 900 nM | 689 nM | Active | Active | Active | Active | inactive
2 | C=CC(=O)Nc1ccc2ncnc(NCCc3ccccc3)c2c1 | 1400 nM | 40000 nM | > 27000 nM | 109 nM | 88 nM | 551 nM | 3800 nM | – | – | – | – | – | –
3 | C=CC(=O)Nc1ccc2ncnc(Nc3ccc(-c4ccccc4)cc3)c2c1 | 760 nM | > 300000 nM | > 27000 nM | 13 nM | 107 nM | 374 nM | 9700 nM | – | – | – | – | – | –
4 | CCC(=O)Nc1ccc2ncnc(Nc3ccc(C(C)(C)C)cc3)c2c1 | > 300000 nM | > 300000 nM | > 27000 nM | 254 nM | 540 nM | 218 nM | 1500 nM | – | – | – | – | – | –
5 | C=CC(=O)Nc1ccc2ncnc(NCc3cccc4ccccc34)c2c1 | 1700 nM | 32000 nM | > 27000 nM | 24 nM | 150 nM | 123 nM | 1500 nM | – | – | – | – | – | –

These reach a lower IC50 [1]. Values come first.

Row | IC50 [1] | IC50 [2] | IC50 [3] | IC50 [4] | IC50 [5] | IC50 [6] | IC50 [7] | IC50 [8] | inhibition [9] | inhibition [10] | inhibition [11] | inhibition [12] | inhibition [13] | SMILES
6 | 670 nM | 16300 nM | 16300 nM | 27 nM | 30 nM | 1270 nM | 2100 nM | – | – | – | – | – | – | C=CC(=O)Nc1ccc2ncnc(Nc3cccc4ccccc34)c2c1
7 | 42 nM | > 300000 nM | – | 1 nM | 1 nM | 173 nM | 420 nM | – | – | – | – | – | – | C=CC(=O)Nc1ccc2ncnc(Nc3cccc(Br)c3)c2c1
8 | 34 nM | > 300000 nM | > 27000 nM | 37 nM | 19 nM | 1740 nM | 4650 nM | – | – | – | – | – | – | C=CC(=O)Nc1ccc2ncnc(Nc3ccc(Br)cc3)c2c1
9 | 340 nM | > 300000 nM | > 27000 nM | 16 nM | 32 nM | 357 nM | 2200 nM | – | – | – | – | – | – | C=CC(=O)Nc1ccc2ncnc(Nc3ccc(C(C)C)cc3)c2c1
10 | 32 nM | 18100 nM | > 27000 nM | 13 nM | 3 nM | 1360 nM | 1800 nM | – | – | – | – | – | – | C=CC(=O)Nc1ccc2ncnc(Nc3ccc4ccccc4c3)c2c1
11 | 5 nM | 3700 nM | > 27000 nM | 20 nM | 6 nM | 1570 nM | 1100 nM | < 1 nM | – | – | – | – | – | C=CC(=O)Nc1ccc2ncnc(Nc3ccccc3)c2c1
